Active and inactive are the calls of the source. No cut-off for these calls is given here.
Columns and labels:
[1] = Cytotoxicity against mouse NIH/3T3 cells assessed as cell killing effect after 72 hrs by MTT assay; format: cell-based; conditions: NIH3T3, 72 h
Summary of the method: (§1)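 Cells were treated continuously for 72 h. Cytotoxicity is reported as IC50 in μM.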

[2] = Cellular uptake in mouse B16F10 cells at 2 uM after 4 hrs by fluorescence microscopic analysis; format: ADME, cell-based; conditions: b16-f10, 4 h
Summary of the method: (§2)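 Live cells were examined by fluorescence microscopy for uptake of the intrinsically fluorescent molecules, with untreated cells as control. Uptake was also quantified as % uptake per microgram of cellular protein. Fluorescence values were normalized to the absorption values of each molecule because their absorptivities differ.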

[3] = Cytotoxicity against mouse B16F10 cells assessed as cell killing effect after 72 hrs by MTT assay; format: functional, cell-based; conditions: B16-F10, 72 h; summary of the method: as §1
[4] = Cellular uptake in human PANC1 cells at 2 uM after 4 hrs by fluorescence microscopic analysis; format: ADME, cell-based; conditions: panc-1, 4 h; summary of the method: as §2
[5] = Cytotoxicity against human PANC1 cells assessed as cell killing effect after 72 hrs by MTT assay; format: functional, cell-based; conditions: PANC-1, 72 h; summary of the method: as §1
[6] = Cellular uptake in mouse NIH/3T3 cells at 2 uM after 4 hrs by fluorescence microscopic analysis; format: ADME, cell-based; conditions: nih3t3, 4 h; summary of the method: as §2
[7] = test system: CHO; experiment: Cytotoxicity against CHO cells assessed as cell killing effect after 72 hrs by MTT assay; format: cell-based; conditions: Cricetulus griseus; summary of the method: as §1
[8] = test system: B16-F10; experiment: Induction of apoptosis in mouse B16F10 cells assessed as viable cells at 2 uM after 45 hrs by annexinV-FITC/propidium iodide staining-based flow cytometric analysis (reference value: 90.1%); format: functional; conditions: B16-F10, 45 h, read-out: Activity
Summary of the method: (§3)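 Treated B16F10 cells were double-stained with annexin V and propidium iodide and analysed by flow cytometry, with untreated cells as control. Quadrants: Q1 PI-only (necrotic); Q2 double-positive (post-apoptotic); Q4 annexin-only (apoptotic); Q3 double-negative (healthy).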

[9] = test system: B16-F10; experiment: Induction of apoptosis in mouse B16F10 cells assessed as necrotic cells at 2 uM after 45 hrs by annexinV-FITC/propidium iodide staining-based flow cytometric analysis (reference value: 9%); format: functional; summary of the method: as §3
[10] = test system: B16-F10; experiment: Induction of apoptosis in mouse B16F10 cells assessed as early apoptotic cells at 2 uM after 45 hrs by annexinV-FITC/propidium iodide staining-based flow cytometric analysis (reference value: 0.1%); format: functional; summary of the method: as §3
[11] = test system: MDA-MB-231; experiment: Cytotoxicity against human MDA-MB-231 cells assessed as cell killing effect after 72 hrs by MTT assay; format: functional, cell-based; conditions: MDA-MB-231, 72 h; summary of the method: as §1
[12] = test system: OVCAR-3; experiment: Cytotoxicity against human OVCAR3 cells assessed as cell killing effect after 72 hrs by MTT assay; format: functional, cell-based; conditions: OVCAR-3, 72 h; summary of the method: as §1
[13] = Induction of reactive oxygen species generation in mouse NIH/3T3 cells at 2 uM after 36 hrs by DCFDA dye-based fluorescence microscopic analysis; format: cell-based; conditions: nih3t3, 36 h
Summary of the method: (§4)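 Treated cells were imaged for ROS by fluorescence microscopy at 20× magnification, with untreated cells as control.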

[14] = test system: B16-F10; experiment: Induction of apoptosis in mouse B16F10 cells assessed as late apoptotic cells at 2 uM after 45 hrs by annexinV-FITC/propidium iodide staining-based flow cytometric analysis (reference value: 0.8%); format: functional; summary of the method: as §3
[15] = test system: MCF7; experiment: Cytotoxicity against human MCF7 cells assessed as cell killing effect after 72 hrs by MTT assay; format: functional, cell-based; conditions: MCF7, 72 h; summary of the method: as §1
[16] = test system: B16-F10; experiment: Induction of reactive oxygen species generation in mouse B16F10 cells at 2 uM after 36 hrs by DCFDA dye-based fluorescence microscopic analysis; format: functional, cell-based; summary of the method: as §4
[17] = test system: A549; experiment: Cytotoxicity against human A549 cells assessed as cell killing effect after 72 hrs by MTT assay; format: functional, cell-based; conditions: A549, 72 h; summary of the method: as §1

In the case of `C=C(C)[C@@H]1CC[C@]2(C(=O)NCCCNC(=S)Nc3ccc4c(c3)C(=O)OC43c4ccc(O)cc4Oc4cc(O)ccc43)CC[C@]3(C)[C@H](CC[C@@H]4[C@@]5(C)CC[C@H](O)C(C)(C)[C@@H]5CC[C@]43C)[C@@H]12`, the IC50 [1] is reported as over 20 µM, the Drug uptake [2] is reported as “Active” and the IC50 [3] is reported as 20 µM. The Drug uptake [4] was “Active”, the IC50 [5] was 9.78 µM and the Drug uptake [6] was “Not Active”.

In the case of `COc1ccc(CN2C(=O)C(=C(c3ccc(O)cc3)c3ccc(O)cc3)c3ccccc32)cc1`, the IC50 [7] is reported as over 20 µM, the viability at 2 µM [8] is reported as 93% and the Activity [9] is reported as 5.1%. For the same compound, the IC50 [1] was over 20 µM, the Activity [10] was 0.2% and the Drug uptake [2] was “Active”. The IC50 [3] was over 20 µM, the IC50 [11] was over 20 µM and the Drug uptake [4] was “Active”. For the same compound, the IC50 [12] was over 20 µM, the Activity [13] was “Non-toxic” and the IC50 [5] was over 20 µM. The Activity [14] was 1.7%, the IC50 [15] was over 20 µM and the Drug uptake [6] was “Active”.

`C=C(C)[C@@H]1CC[C@]2(C(=O)NCCCOc3ccc(/C(=C4\C(=O)N(Cc5ccc(OC)cc5)c5ccccc54)c4ccc(O)cc4)cc3)CC[C@]3(C)[C@H](CC[C@@H]4[C@@]5(C)CC[C@H](O)C(C)(C)[C@@H]5CC[C@]43C)[C@@H]12` showed an IC50 [7] of over 20 µM, a viability at 2 µM [8] of 36.6% and an Activity [9] of 5%. The IC50 [1] was over 20 µM, the Activity [10] was 3.8% and the Activity [16] was “Active”. For the same compound, the Drug uptake [2] was “Active”, the IC50 [3] was 2.3 µM and the IC50 [11] was 1.26 µM. For the same compound, the Drug uptake [4] was “Active”, the IC50 [12] was 6.05 µM and the Activity [13] was “Non-toxic”. The IC50 [17] was 2.56 µM, the IC50 [5] was 2.63 µM and the Activity [14] was 54.6%. For the same compound, the IC50 [15] was 7.4 µM and the Drug uptake [6] was “Not Active”.

`COc1cccc2c1C(=O)c1c(O)c3c(c(O)c1C2=O)C[C@@](O)(C(=O)CO)C[C@@H]3O[C@H]1C[C@H](N)[C@H](O)[C@H](C)O1` [DOXORUBICIN] showed a viability at 2 µM [8] of 43.4%, an Activity [9] of 34.1% and an IC50 [1] of 7.21 µM. The Activity [10] was 1.1%, the Activity [16] was “Active” and the Drug uptake [2] was “Active”. The IC50 [3] was 0.663 µM, the Drug uptake [4] was “Active” and the Activity [13] was “Toxic”. For the same compound, the IC50 [5] was 1.03 µM, the Activity [14] was 21.4% and the Drug uptake [6] was “Active”.

Work on `COc1ccc(CN2C(=O)/C(=C(/c3ccc(O)cc3)c3ccc(OCCCN)cc3)c3ccccc32)cc1` yielded a viability at 2 µM [8] of 90.7%, an Activity [9] of 8.4% and an Activity [10] of 0%. The Drug uptake [2] was “Active”, the IC50 [3] was over 20 µM and the IC50 [11] was over 20 µM. For the same compound, the Drug uptake [4] was “Active”, the Activity [13] was “Non-toxic” and the IC50 [17] was 1.36 µM. For the same compound, the IC50 [5] was over 20 µM, the Activity [14] was 0.9% and the Drug uptake [6] was “Not Active”.

With `C=C(C)[C@@H]1CC[C@]2(C(=O)O)CC[C@]3(C)[C@H](CC[C@@H]4[C@@]5(C)CC[C@H](O)C(C)(C)[C@@H]5CC[C@]43C)[C@@H]12` [BETULINIC ACID] the IC50 [7] was over 20 µM, the viability at 2 µM [8] was 98.8% and the Activity [9] was 0%. For the same compound, the IC50 [1] was over 20 µM, the Activity [10] was 0.3% and the Activity [16] was “Active”. For the same compound, the IC50 [3] was over 20 µM, the IC50 [11] was over 20 µM and the IC50 [12] was 8.37 µM. The Activity [13] was “Non-toxic”, the IC50 [17] was over 20 µM and the IC50 [5] was 10.2 µM. It also gave an Activity [14] of 0.9% and an IC50 [15] of 10.5 µM.

Reference: ChEMBL document CHEMBL3580571, “Bis-arylidene oxindole-betulinic Acid conjugate: a fluorescent cancer cell detector with potent anticancer activity” (ACS Med Chem Lett, 2015)
